In the EternaBench riboswitch data:

Test system: MS2 coat protein
Experiment: apparent Kd, MS2 coat protein; higher = weaker binding; RNA-MaP array; FMN 200 µM where present
Summary of the method: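 Binding was read on Illumina sequencing-chip clusters where stalled E. coli RNA polymerase had transcribed each design. A titration of SNAP-549-labelled MS2 coat protein began at 0.7 or 1.5 nM and doubled to 3 µM, once without ligand and once with constant ligand, in 100 mM Tris-HCl pH 7.5, 80 mM KCl, 4 mM MgCl2, BSA, DTT, yeast tRNA and Tween-20. The apparent Kd is the median of filtered per-cluster binding-curve fits, based on green signal normalised to red-channel RNA signal and control-cluster median Fmax.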

[1] = designed as: ON switch for flavin mononucleotide, no ligand
[2] = ligand present: flavin mononucleotide, designed as: ON switch for flavin mononucleotide
[3] = designed as: OFF switch for flavin mononucleotide, no ligand
[4] = ligand present: flavin mononucleotide, designed as: OFF switch for flavin mononucleotide

Row | Sequence | apparent Kd [1] | apparent Kd [2] | apparent Kd [3] | apparent Kd [4]
1 | CUCCAUUCUGGAGGAUAUCAUAGUCGUUGACUAUGAGAAGGUUAGCUAUCUUACAUGAGGAUCACCCAUGUGAUCUACAUGGAG | 40.5 nM | 10.8 nM | – | –
2 | CUCCGCGCUGUCAGGAUAUCCAGGGCCUACCGGCCGGAGAAGGGACAUGAGGAUCACCCAUGUUCGGGUUAGCA | – | – | 15.7 nM | 17.6 nM
3 | CUCCUACAUGAGGAUCACCCAUGUCAGGAUAUCUCAGUGGCGCCUAAAUGUGCCACCCAGAGAAGGGACGUGCA | – | – | 11.6 nM | 15.3 nM
4 | CUCCUGUGAUUAGGAUAUGUGCGCACUGUGCUAGCAGAAGGGAUCACAUGAGGAUCACCCAUGUGAGUAGCUCACUGUAAAGGG | – | – | 111 nM | 107 nM
5 | CUCGUGUGAGGAUAUGCGGGCGGGCGCGUUUGUGUUUGUUUGUAGAAGGUACAUGAGGAUCACCCAUGUGCUGG | – | – | 24 nM | 80.9 nM
6 | CUCUUGUAAGGAUAUCACCACACAAAAAAAAAAAAGUGUGGUGAGAAGGUACAUGAGGAUCACCCAUGUACUAA | – | – | 23 nM | 22.5 nM
7 | CUGAAGAUAUCAGGAUAUCUAUUUCCUACAUGAGGAUCACCCAUGUAGGUGAUCAGCCGAGUAAAGGAGAAGGGAUAUCUUUAG | 27.1 nM | 10.1 nM | – | –
8 | CUGAGGUCAGGAUAUGCAUGGCGGGACUUGCGUCGUGGCGUGGAGAAGGGACAUGAGGAUCACCCAUGUGGAGC | – | – | 59.8 nM | 57 nM
9 | CUGAUGUUAGGAUAUCAGGCCGUGCGCGAAGGCGGGCAGCAUGAGAAGGAACAUGAGGAUCACCCAUGUGACGA | – | – | 27.2 nM | 67.8 nM
10 | CUGCUGAAGCUUUGCUUUAGUCGUACAUGAGGAUCACCCAUGUAGGAUAUGGUAGGCUUUGCUUACUAGAAGGAUAGAGUGGUC | – | – | 52.6 nM | 27.6 nM
11 | CUGCUGGAGCUUUGCUUUAGUCGUACAUGAGGAUCACCCAUGUAGGAUAUGGUAGGCUUCGCUUACUAGAAGGAUAGAGUGGUC | – | – | 33.6 nM | 22.8 nM
12 | CUGGAAGUCACAGGAUAUCCGGACACAUGUCCAGGAGAAGGGUGAGUAGUUUCACAUGAGGAUCACCCAUGUGGCGGUUCCAGA | 264 nM | 21.2 nM | – | –
13 | CUGUACAUAGGAUAUAGUUGUUUUUACAUGAGGAUCACCCAUGUUACUCCUCUCUCUCUUCUAGAAGGAUGUUUUU | – | – | 79.8 nM | 58.4 nM
14 | CUGUAGUGAGGAUAUUAUUUGCAAGCCCUAGACGGCGCGAAUGAGAAGGUACAUGAGGAUCACCCAUGUGGUUG | – | – | 126 nM | 297 nM
15 | CUGUGUUGCGGGCAGGAUAUGUAUUGGAAUACAUGAGGAUCACCCAUGUGCGGGUGUUUCACCCGACAGAAGGGCCAAUCGCGAC | 363 nM | 34.9 nM | – | –
16 | CUGUUAUAGGUCCAGAAUUACAACAUGAGGAUCACCCAUGUGCAGGAUAUCGGGUUGAUAGGCGCCGAGAAGGGCAUAGUCACG | – | – | 64.5 nM | 106 nM
17 | CUUAAACAUGAGGAUCACCCAUGUGAGGAUAUGAUGCGAAUAAAGAAAGAAGAAAGCAUCAGAAGGCACAUAUG | – | – | 86.9 nM | 236 nM
18 | CUUAAGCUGGCAAGGGCUGGUGAAGAGGAUAUACAUGCUAAGCGAACCACAUGAGGAUCACCCAUGUAGAAGGCUUCCCAGAAA | – | – | 159 nM | 111 nM
19 | CUUAGGUGUACAUGAGGAUCACCCAUGUCCCUGGUCAUUAGACAGGAUAUAUGGGCGGUCGCUGCAUAGAAGGGUUAAAUGGGA | 764 nM | 591 nM | – | –
20 | CUUAUGUGAGGAUAUCAGUAGUGAUACGAUAGUAUUACUGCUGAGAAGGCACAUGAGGAUCACCCAUGUUCCUU | – | – | 26.1 nM | 51.9 nM
21 | CUUAUGUGAGGAUAUGUACAGAAAAAACUGGGUGUAACUGUACAGAAGGCACAUGAGGAUCACCCAUGUGUAUU | – | – | 98.5 nM | 34.1 nM
22 | CUUCGACAUGAGGAUCACCCAUGUCAGGAUAUUGUGUAUCGGGUUUUUUACGGUAAGGCAAGAAGGGAUGUGUG | – | – | 33 nM | 30.2 nM
23 | CUUCGACAUGAGGAUCACCCAUGUCAGGAUAUUGUGUAUCUGGUUUUUUACAGAUAGACAAGAAGGGAUGUGUU | – | – | 27.1 nM | 23.4 nM
24 | CUUCGUAUAGAGGAUAUAGGAUACGAAAGUGUCCUAGAAGGCUGUACAUGAGGAUCACCCAUGUACUUCAGAUC | – | – | 13.2 nM | 16.4 nM
25 | CUUUCGUGAGGAUAUGAAAAUUCGAUCGUGAGAUCGAGGCUACAGAAGGCACAUGAGGAUCACCCAUGUUCCUC | – | – | 31.5 nM | 320 nM
26 | CUUUCGUGAGGAUAUGUGGCUUCGAUCGUGAGAUCGAAACUACAGAAGGCACAUGAGGAUCACCCAUGUUCCUC | – | – | 33.9 nM | 540 nM
27 | CUUUUAUAAUAGAAGGUAGACUUCAUGAGGAUCACCCAUGUGUUGGUACUAAGGAUAUGUAAUAACAUGAGGAUCACCCAUGUU | 15.8 nM | 16.1 nM | – | –
28 | CUUUUAUAAUAGAAGGUAGACUUCAUGAGGAUCACCCAUGUGUUGGUACUAAGGAUAUGUAGUAACAUGAGGAUCACCCAUGUU | 22.6 nM | 22.2 nM | – | –
